SMILES strings stand for the structures. Screen size: about 370,000 compounds; about 500 (0.14%) were called active. This excerpt belongs to a sample that is enriched for actives. Values without a mark were called inactive.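 How the source made its calls: active means inhibition above the mean of compounds falling within the control limits plus 3 SD of them (cut at about 14% in these data); inactive means the rest.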

Chain of Fibrinogen beta chain (Homo sapiens) (P02675 whole entry, looked up): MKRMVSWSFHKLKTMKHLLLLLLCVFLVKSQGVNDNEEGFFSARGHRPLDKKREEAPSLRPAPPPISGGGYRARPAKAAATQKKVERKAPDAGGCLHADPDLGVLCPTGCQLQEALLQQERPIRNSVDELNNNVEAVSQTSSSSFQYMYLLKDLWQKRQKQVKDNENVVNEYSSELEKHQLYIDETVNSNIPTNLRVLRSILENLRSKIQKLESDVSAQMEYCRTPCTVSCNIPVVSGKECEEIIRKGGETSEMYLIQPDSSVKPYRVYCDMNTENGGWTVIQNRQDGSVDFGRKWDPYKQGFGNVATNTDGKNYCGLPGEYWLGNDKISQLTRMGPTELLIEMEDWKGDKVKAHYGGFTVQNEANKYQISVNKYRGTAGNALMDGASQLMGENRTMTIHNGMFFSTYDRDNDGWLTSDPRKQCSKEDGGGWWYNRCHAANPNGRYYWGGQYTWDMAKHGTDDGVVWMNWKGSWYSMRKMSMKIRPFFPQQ

For this test, the target named is Fibrinogen beta chain (Homo sapiens) (UniProt P02675). Put plainly: inhibitors of Tn7 peptide binding to fibrin DD(E), primary screen, biochemical, fluorescence polarization, human fibrin, Tn7 probe (AID 720508).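 Further: 0% = plate median of compound wells and 100% = 10 µM Aha-Tn7 peptide.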 Conditions: FP displacement of FITC-Tn7 peptide from fibrin DD(E); at 8.3 µM; active compounds read high; 0% = median of compound wells per plate. The method in brief:
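Also added: labelled Tn7 tracer, 0.1 µM; Assay system: human fibrin DD(E) protein; Amount: 2 µM fibrin DD(E); Schedule: 10 min compound pre-incubation, 3 h probe incubation at room temperature; Repeats: one replicate per compound; Read-out basis: percent inhibition; Measured by: fluorescence polarization of the labelled Tn7 tracer.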
A general note: Polarisation of emitted light reports the rotation of a fluorescent probe.
For the compound `Cc1nnc(SCC(=O)Nc2ncc3c(n2)CC(C)(C)CC3=O)s1`, the inhibition (in general, the change of the read-out against control, counted positive when it falls) was 3.19%.

Turning to `Cn1c(=O)[nH]c(=O)c2c1nc(CN1CCN(c3ccccc3F)CC1)n2CCc1ccccc1`, the inhibition is 6.89%.

As to `CC[C@@H]1CCCCc2ccccc2[C@@H](C(=O)C[C@H](O)CC(C)=O)OC1=O`, the inhibition is 1.6%.

In the case of `CC(C)[C@H](NC(=O)N1CCn2c1nc1ccccc12)C(=O)NCc1ccc2c(c1)OCO2`, the inhibition is 1.52%.

For the compound `Cc1cccc(NC(=O)c2ccc(S(=O)(=O)N(C)CC3CCCO3)cc2)c1C` (stereo unspecified), the inhibition was -10%.

Turning to `COC(=O)CNc1nc(Cl)nc(N2CCC(C)CC2)n1`, the inhibition was 7.41%.

On to `O=C(COC(=O)c1ccc([N+](=O)[O-])cc1Cl)NC(=O)c1ccccc1`, for which the inhibition is 17.7% (active).

For the compound `CCOC(=O)C=Cc1ccc(C(=O)OCC)[nH]1`, the inhibition is -0.66%.

In the case of `COCc1cc(=O)n2[nH]c(C)c(-c3ccccc3)c2n1`, the inhibition is -2.38%.

On to `O=C(NCc1ccco1)C1CCCN1S(=O)(=O)c1ccccc1C(F)(F)F` (stereo unspecified), for which the inhibition was -1.12%.

Regarding `C=C(C)C#CC(Cc1ccccc1)N(CC1CC1)/C(N)=N/C(=O)OCc1ccccc1` (stereo unspecified), the inhibition was 1.85%.

As to `CCN(CC)CCCC(C)n1c2nc(=O)[nH]c(=O)c-2nc2cc(Cl)ccc21` (stereo unspecified), the inhibition was -7.28%.

With `COc1ccccc1-c1sc2ccccc2c1C#CC1(O)CCCCC1`, the inhibition was 1.77%.

With `O=C(Cn1cnc2c(nnn2Cc2ccc(F)cc2)c1=O)NCc1ccc2c(c1)OCO2`, the inhibition was -1.63%.

`O=C(c1c(Cl)cccc1Cl)N1CCN(c2cccc3[nH]ccc23)CC1`: the inhibition was 2.06%.

Turning to `CC1(C)CC(=O)C(C2c3ccccc3S(=O)(=O)c3ccccc32)C(=O)C1`, the inhibition was 2.44%.

As for `Cc1cc(C(=O)COc2ccc(Br)cc2F)c(C)n1C1CC1`, the inhibition is 1.64%.

`COc1cc(C(=S)N2CCOCC2)ccc1O`: the inhibition is 14.7% (active).

In the case of `CC(Oc1ccccc1)C(=O)Nc1oc(-c2ccco2)c(-c2ccco2)c1C#N` (stereo unspecified), the inhibition is 2.07%.

With `CN(C(=O)C1CCN(c2ncnc3c2nc2n3CCCCC2)CC1)C1CCCCC1`, the inhibition was -2.26%.

Take `COC(=O)CNC(=O)C(CCSC)NC(C)=O` (stereo unspecified): the inhibition was 3.11%.

Turning to `CCCC(=O)N1CCC(CCC(=O)NC2CC2)CC1`, the inhibition is -7.44%.

`CCC(C(=O)OC)n1cnc2c(oc3ccccc32)c1=O` (stereo unspecified): the inhibition is 6.68%.

Take `Cc1cc(Nc2cccc(F)c2)n2ncnc2n1`: the inhibition was -2.61%.

Take `O=C(COC(=O)c1cc([N+](=O)[O-])ccc1NCc1ccccc1)NC1CCCCC1`: the inhibition is -0.23%.

For the compound `Cc1cc(C)c2nc3nc(C)cc(C)c3c(N)c2c1`, the inhibition was 3.42%.

In the case of `COCCn1c(N)c(NCc2ccccc2)c(=O)[nH]c1=O`, the inhibition is 8.37%.

In the case of `CCOc1ccc(NC(=O)CCS(=O)(=O)c2ccc3c(c2)CCCN3C(=O)CC)cc1`, the inhibition is -5.9%.

Take `Cc1cc(NC(=O)C(C)SCC(=O)Nc2cccc(S(=O)(=O)N3CCCCCC3)c2)no1` (stereo unspecified): the inhibition is 6.6%.

`CC(OC(=O)CN1C(=O)COc2ccccc21)C(=O)NCc1ccc(F)cc1` (stereo unspecified): the inhibition was -2.52%.

Turning to `OCCn1c(-c2ccccc2)csc1=Nc1ccccc1`, the inhibition is 5.44%.

On to `O=C(NCc1ccc(F)cc1F)[C@@H]1CCCN1C(=O)[C@@H]1CCCN1C(=O)c1cccc(Cl)c1`, for which the inhibition was -9.38%.

In the case of `COc1ccc(Br)c2c1C(=O)CC2`, the inhibition was -5.83%.

Take `N#Cc1cccc(CN2CCC(=O)N(CCO)CC2)c1`: the inhibition is 7.16%.

As for `Cc1ccccc1CCNC(=O)C1CCC(=O)N(Cc2ccc(Cl)cc2)C1` (stereo unspecified), the inhibition is 7.94%.

For `CC(=O)Nc1ccc(CN2CCN(Cc3ccc(F)c(F)c3)C(CCO)C2)cc1` (stereo unspecified), the inhibition was 0.97%.

On to `CCCc1nc2c3ccccc3ccn2c1Cc1ccccc1C(F)(F)F`, for which the inhibition was 6.59%.

For the compound `C#CCNc1ccc(C(=O)OCC)cc1`, the inhibition is 26.2% (active).

As to `COc1ccc(-n2c(SCC(=O)Nc3sc4c(c3C#N)CCCC4)nnc2-c2ccc(O)cc2)cc1`, the inhibition was -4.29%.

In the case of `NNC(=O)CNC(c1ccccc1)c1cc(Cl)ccc1NC(=O)c1ccccc1` (stereo unspecified), the inhibition was 2.82%.

As for `O=C(/C=C/c1ccccc1[N+](=O)[O-])NCC1CCCO1` (stereo unspecified), the inhibition was 14.7% (active).
